Values after ≈ are worked out from the molar mass of the structure shown.
System: Staphylococcus aureus
Test: Antibacterial activity against Staphylococcus aureus ATCC 6538 after 24 hrs by micro dilution method
Type: functional
Conditions: ATCC 6538, 24 h
Outline: (§1)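 Microdilution MIC in 96-well plates. Bacterial suspensions adjusted in sterile saline to 1.0 × 10^5 CFU/ml, giving 1.0 × 10^4 cfu per well in LB broth. Compounds tested at up to 1 mg/ml. Plates incubated 24 h. MIC taken as the lowest concentration with no visible growth under a binocular microscope. OD at 655 nm was also read against a blank and the positive control. Streptomycin and ampicillin were the positive controls.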

| Compound | MIC [µM] |
| --- | --- |
| CCn1c(Cc2cc(OC)c(OC)cc2S(=O)(=O)N(C)C)n[nH]c1=O | 270 (≈ 100 µg/mL) |

System: Enterobacter cloacae
Test: Antibacterial activity against Enterobacter cloacae human isolate after 24 hrs by micro dilution method
Type: functional
Conditions: not given
Outline: as §1

| Compound | MIC [µM] |
| --- | --- |
| CCn1c(Cc2cc(OC)c(OC)cc2S(=O)(=O)N(C)C)n[nH]c1=O | 540 (≈ 200 µg/mL) |

System: Aspergillus niger
Test: Antifungal activity against Aspergillus niger ATCC 6275 after 72 hrs by serial dilution method
Type: functional
Conditions: ATCC 6275, 72 h
Outline: (§2)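 Modified microdilution MIC. Spores were washed from malt agar cultures with sterile 0.85% saline containing 0.1% Tween 80 and adjusted to about 1.0 × 10^5 per 100 µl well in malt broth. Compounds were dissolved in DMSO (1 mg/ml). Plates incubated 72 h at 28 °C. MIC is the lowest concentration with no visible growth under a binocular microscope. Bifonazole and ketoconazole were the references.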

| Compound | MIC [µM] |
| --- | --- |
| CCn1c(Cc2cc(OC)c(OC)cc2S(=O)(=O)N(C)C)n[nH]c1=O | 270 (≈ 100 µg/mL) |

System: Aspergillus versicolor
Test: Antifungal activity against Aspergillus versicolor ATCC 11730 after 72 hrs by serial dilution method
Type: functional
Conditions: ATCC 11730, 72 h
Outline: as §2

| Compound | MIC [µM] |
| --- | --- |
| CCn1c(Cc2cc(OC)c(OC)cc2S(=O)(=O)N(C)C)n[nH]c1=O | 140 (≈ 51.9 µg/mL) |

System: Escherichia coli
Test: Antibacterial activity against Escherichia coli ATCC 35210 treated for 24 hrs followed by sub-cultivated for 72 hrs by micro dilution method
Type: functional
Conditions: not given
Outline: (§3)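 2 µl from each well was serially subcultured into 100 µl fresh broth per well and incubated a further 72 h. MBC is the lowest concentration with no visible growth, taken as 99.5% killing of the original inoculum. Streptomycin and ampicillin were the positive controls.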

| Compound | MBC [µM] |
| --- | --- |
| CCn1c(Cc2cc(OC)c(OC)cc2S(=O)(=O)N(C)C)n[nH]c1=O | 270 (≈ 100 µg/mL) |

System: Trichoderma viride
Test: Antifungal activity against Trichoderma viride IAM 5061 treated for 72 hrs followed by sub-cultivated for 5 days by serial dilution method
Type: functional
Conditions: not given
Outline: (§4)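 MFC obtained after the 72 h, 28 °C malt-broth microdilution (spore inoculum about 1.0 × 10^5 per well, compounds from 1 mg/ml DMSO). 2 µl was serially subcultured into 100 µl broth per well and incubated a further 5 days at 28 °C. MFC is the lowest concentration with no visible growth, taken as 99.5% killing of the original inoculum.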

| Compound | MFC [µM] |
| --- | --- |
| CCn1c(Cc2cc(OC)c(OC)cc2S(=O)(=O)N(C)C)n[nH]c1=O | 270 (≈ 100 µg/mL) |

System: Micrococcus flavus
Test: Antibacterial activity against Micrococcus flavus ATCC 10240 treated for 24 hrs followed by sub-cultivated for 72 hrs by micro dilution method
Type: functional
Conditions: not given
Outline: as §3

| Compound | MBC [µM] |
| --- | --- |
| CCn1c(Cc2cc(OC)c(OC)cc2S(=O)(=O)N(C)C)n[nH]c1=O | 400 (≈ 148 µg/mL) |

System: Salmonella typhimurium
Test: Antibacterial activity against Salmonella Typhimurium ATCC 13311 after 24 hrs by micro dilution method
Type: functional, Salmonella enterica subsp. enterica serovar Typhimurium
Conditions: Salmonella enterica, ATCC 13311, 24 h
Outline: as §1

| Compound | MIC [µM] |
| --- | --- |
| CCn1c(Cc2cc(OC)c(OC)cc2S(=O)(=O)N(C)C)n[nH]c1=O | 400 (≈ 148 µg/mL) |

System: Aspergillus fumigatus
Test: Antifungal activity against Aspergillus fumigatus human isolate treated for 72 hrs followed by sub-cultivated for 5 days by serial dilution method
Type: functional
Conditions: not given
Outline: as §4

| Compound | MFC [µM] |
| --- | --- |
| CCn1c(Cc2cc(OC)c(OC)cc2S(=O)(=O)N(C)C)n[nH]c1=O | 270 (≈ 100 µg/mL) |

System: Aspergillus versicolor
Test: Antifungal activity against Aspergillus versicolor ATCC 11730 treated for 72 hrs followed by sub-cultivated for 5 days by serial dilution method
Type: functional
Conditions: not given
Outline: as §4

| Compound | MFC [µM] |
| --- | --- |
| CCn1c(Cc2cc(OC)c(OC)cc2S(=O)(=O)N(C)C)n[nH]c1=O | 450 (≈ 167 µg/mL) |

System: Pseudomonas aeruginosa
Test: Antibacterial activity against Pseudomonas aeruginosa ATCC 27853 after 24 hrs by micro dilution method
Type: functional
Conditions: ATCC 27853, 24 h
Outline: as §1

| Compound | MIC [µM] |
| --- | --- |
| CCn1c(Cc2cc(OC)c(OC)cc2S(=O)(=O)N(C)C)n[nH]c1=O | 400 (≈ 148 µg/mL) |

System: Micrococcus flavus
Test: Antibacterial activity against Micrococcus flavus ATCC 10240 after 24 hrs by micro dilution method
Type: functional
Conditions: ATCC 10240, 24 h
Outline: as §1

| Compound | MIC [µM] |
| --- | --- |
| CCn1c(Cc2cc(OC)c(OC)cc2S(=O)(=O)N(C)C)n[nH]c1=O | 400 (≈ 148 µg/mL) |

System: Listeria monocytogenes
Test: Antibacterial activity against Listeria monocytogenes NCTC 7973 treated for 24 hrs followed by sub-cultivated for 72 hrs by micro dilution method
Type: functional
Conditions: not given
Outline: as §3

| Compound | MBC [µM] |
| --- | --- |
| CCn1c(Cc2cc(OC)c(OC)cc2S(=O)(=O)N(C)C)n[nH]c1=O | 540 (≈ 200 µg/mL) |

System: Talaromyces funiculosus
Test: Antifungal activity against Penicillium funiculosum ATCC 36839 after 72 hrs by serial dilution method
Type: functional
Conditions: ATCC 36839, 72 h
Outline: as §2

| Compound | MIC [µM] |
| --- | --- |
| CCn1c(Cc2cc(OC)c(OC)cc2S(=O)(=O)N(C)C)n[nH]c1=O | 140 (≈ 51.9 µg/mL) |

System: Listeria monocytogenes
Test: Antibacterial activity against Listeria monocytogenes NCTC 7973 after 24 hrs by micro dilution method
Type: functional
Conditions: NCTC 7973, 24 h
Outline: as §1

| Compound | MIC [µM] |
| --- | --- |
| CCn1c(Cc2cc(OC)c(OC)cc2S(=O)(=O)N(C)C)n[nH]c1=O | 400 (≈ 148 µg/mL) |

System: Trichoderma viride
Test: Antifungal activity against Trichoderma viride IAM 5061 after 72 hrs by serial dilution method
Type: functional
Conditions: IAM 5061, 72 h
Outline: as §2

| Compound | MIC [µM] |
| --- | --- |
| CCn1c(Cc2cc(OC)c(OC)cc2S(=O)(=O)N(C)C)n[nH]c1=O | 140 (≈ 51.9 µg/mL) |

System: Bacillus cereus
Test: Antibacterial activity against Bacillus cereus clinical isolate treated for 24 hrs followed by sub-cultivated for 72 hrs by micro dilution method
Type: functional
Conditions: not given
Outline: as §3

| Compound | MBC [µM] |
| --- | --- |
| CCn1c(Cc2cc(OC)c(OC)cc2S(=O)(=O)N(C)C)n[nH]c1=O | 810 (≈ 300 µg/mL) |

System: Fulvia fulva
Test: Antifungal activity against Fulvia fulva treated for 72 hrs followed by sub-cultivated for 5 days by serial dilution method
Type: functional
Conditions: not given
Outline: as §4

| Compound | MFC [µM] |
| --- | --- |
| CCn1c(Cc2cc(OC)c(OC)cc2S(=O)(=O)N(C)C)n[nH]c1=O | 270 (≈ 100 µg/mL) |

System: Aspergillus flavus
Test: Antifungal activity against Aspergillus flavus ATCC 9643 treated for 72 hrs followed by sub-cultivated for 5 days by serial dilution method
Type: functional
Conditions: not given
Outline: as §4

| Compound | MFC [µM] |
| --- | --- |
| CCn1c(Cc2cc(OC)c(OC)cc2S(=O)(=O)N(C)C)n[nH]c1=O | 450 (≈ 167 µg/mL) |

System: Aspergillus niger
Test: Antifungal activity against Aspergillus niger ATCC 6275 treated for 72 hrs followed by sub-cultivated for 5 days by serial dilution method
Type: functional
Conditions: not given
Outline: as §4

| Compound | MFC [µM] |
| --- | --- |
| CCn1c(Cc2cc(OC)c(OC)cc2S(=O)(=O)N(C)C)n[nH]c1=O | 450 (≈ 167 µg/mL) |

System: Enterobacter cloacae
Test: Antibacterial activity against Enterobacter cloacae human isolate treated for 24 hrs followed by sub-cultivated for 72 hrs by micro dilution method
Type: functional
Conditions: not given
Outline: as §3

| Compound | MBC [µM] |
| --- | --- |
| CCn1c(Cc2cc(OC)c(OC)cc2S(=O)(=O)N(C)C)n[nH]c1=O | 540 (≈ 200 µg/mL) |

System: Penicillium ochrochloron
Test: Antifungal activity against Penicillium ochrochloron ATCC 9112 after 72 hrs by serial dilution method
Type: functional
Conditions: ATCC 9112, 72 h
Outline: as §2

| Compound | MIC [µM] |
| --- | --- |
| CCn1c(Cc2cc(OC)c(OC)cc2S(=O)(=O)N(C)C)n[nH]c1=O | 140 (≈ 51.9 µg/mL) |

System: Aspergillus fumigatus
Test: Antifungal activity against Aspergillus fumigatus human isolate after 72 hrs by serial dilution method
Type: functional
Conditions: not given
Outline: as §2

| Compound | MIC [µM] |
| --- | --- |
| CCn1c(Cc2cc(OC)c(OC)cc2S(=O)(=O)N(C)C)n[nH]c1=O | 140 (≈ 51.9 µg/mL) |

System: Salmonella typhimurium
Test: Antibacterial activity against Salmonella Typhimurium ATCC 13311 treated for 24 hrs followed by sub-cultivated for 72 hrs by micro dilution method
Type: functional, Salmonella enterica subsp. enterica serovar Typhimurium
Conditions: Salmonella enterica
Outline: as §3

| Compound | MBC [µM] |
| --- | --- |
| CCn1c(Cc2cc(OC)c(OC)cc2S(=O)(=O)N(C)C)n[nH]c1=O | 540 (≈ 200 µg/mL) |

System: Penicillium ochrochloron
Test: Antifungal activity against Penicillium ochrochloron ATCC 9112 treated for 72 hrs followed by sub-cultivated for 5 days by serial dilution method
Type: functional
Conditions: not given
Outline: as §4

| Compound | MFC [µM] |
| --- | --- |
| CCn1c(Cc2cc(OC)c(OC)cc2S(=O)(=O)N(C)C)n[nH]c1=O | 270 (≈ 100 µg/mL) |

System: Fulvia fulva
Test: Antifungal activity against Fulvia fulva after 72 hrs by serial dilution method
Type: functional
Conditions: not given
Outline: as §2

| Compound | MIC [µM] |
| --- | --- |
| CCn1c(Cc2cc(OC)c(OC)cc2S(=O)(=O)N(C)C)n[nH]c1=O | 270 (≈ 100 µg/mL) |

System: Talaromyces funiculosus
Test: Antifungal activity against Penicillium funiculosum ATCC 36839 treated for 72 hrs followed by sub-cultivated for 5 days by serial dilution method
Type: functional
Conditions: not given
Outline: as §4

| Compound | MFC [µM] |
| --- | --- |
| CCn1c(Cc2cc(OC)c(OC)cc2S(=O)(=O)N(C)C)n[nH]c1=O | 270 (≈ 100 µg/mL) |

System: Staphylococcus aureus
Test: Antibacterial activity against Staphylococcus aureus ATCC 6538 treated for 24 hrs followed by sub-cultivated for 72 hrs by micro dilution method
Type: functional
Conditions: not given
Outline: as §3

| Compound | MBC [µM] |
| --- | --- |
| CCn1c(Cc2cc(OC)c(OC)cc2S(=O)(=O)N(C)C)n[nH]c1=O | 540 (≈ 200 µg/mL) |

System: Bacillus cereus
Test: Antibacterial activity against Bacillus cereus clinical isolate after 24 hrs by micro dilution method
Type: functional
Conditions: not given
Outline: as §1

| Compound | MIC [µM] |
| --- | --- |
| CCn1c(Cc2cc(OC)c(OC)cc2S(=O)(=O)N(C)C)n[nH]c1=O | 270 (≈ 100 µg/mL) |

System: Pseudomonas aeruginosa
Test: Antibacterial activity against Pseudomonas aeruginosa ATCC 27853 treated for 24 hrs followed by sub-cultivated for 72 hrs by micro dilution method
Type: functional
Conditions: not given
Outline: as §3

| Compound | MBC [µM] |
| --- | --- |
| CCn1c(Cc2cc(OC)c(OC)cc2S(=O)(=O)N(C)C)n[nH]c1=O | 540 (≈ 200 µg/mL) |

System: Escherichia coli
Test: Antibacterial activity against Escherichia coli ATCC 35210 after 24 hrs by micro dilution method
Type: functional
Conditions: ATCC 35210, 24 h
Outline: as §1

| Compound | MIC [µM] |
| --- | --- |
| CCn1c(Cc2cc(OC)c(OC)cc2S(=O)(=O)N(C)C)n[nH]c1=O | 270 (≈ 100 µg/mL) |

System: Aspergillus flavus
Test: Antifungal activity against Aspergillus flavus ATCC 9643 after 72 hrs by serial dilution method
Type: functional
Conditions: ATCC 9643, 72 h
Outline: as §2

| Compound | MIC [µM] |
| --- | --- |
| CCn1c(Cc2cc(OC)c(OC)cc2S(=O)(=O)N(C)C)n[nH]c1=O | 270 (≈ 100 µg/mL) |
